This note sets out measurements from ChEMBL document CHEMBL1130262, “Peptidomimetic inhibitors of the human cytomegalovirus protease” (J Med Chem, 1997).

SMILES strings stand for the structures.

The target of assay [1] is Chymotrypsinogen A (Bos taurus, UniProt P00766). Put plainly: Activity against serine protease bovine pancreatic Alpha-Chymotrypsinogen (BPC). The gist of the method: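 Colorimetric assay with bovine pancreatic α-chymotrypsin ([…], as printed) and 100 μM Succ-AAPF-pNA. Inhibitor at 300–0.06 μM, preincubated with enzyme 1 h at 30 °C. Substrate then added and hydrolysis run to ~30% conversion, read as pNA absorbance.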

Assay [2] has as its target Cathepsin B (Homo sapiens, UniProt P07858). Briefly: Activity against serine protease human liver Cathepsin B (cat-B ). The gist of the method:
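Human liver cathepsin B, 5 nM, with the stock enzyme activated in 20 mM TCEP before use. Inhibitor at 300–0.06 μM, preincubated 1 h at 30 °C. Then 30 μM Z-FR-pNA added, hydrolysis to ~30% conversion, pNA absorbance read.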

Assay [3] addresses T1, Neutrophil elastase (Homo sapiens, UniProt P08246).
T1 sequence (P08246 whole entry): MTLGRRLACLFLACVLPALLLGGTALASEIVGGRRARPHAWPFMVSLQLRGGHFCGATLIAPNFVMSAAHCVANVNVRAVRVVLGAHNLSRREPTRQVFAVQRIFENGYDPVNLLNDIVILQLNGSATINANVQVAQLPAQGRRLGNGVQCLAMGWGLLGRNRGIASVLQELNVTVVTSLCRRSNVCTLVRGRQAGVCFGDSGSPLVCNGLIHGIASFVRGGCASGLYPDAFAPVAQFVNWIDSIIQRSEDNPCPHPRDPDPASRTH
Briefly: Binding affinity for human leukocyte elastase(HLE) serine protease. In a few lines: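 Human leukocyte elastase at 8 nM with 133 μM Succ-AAV-pNA. Inhibitor at 300–0.06 μM, preincubated with enzyme 1 h at 30 °C. Substrate hydrolysis run to ~30% conversion and read by absorbance.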

`CN(C)C(=O)C[C@H](NC(=O)[C@@H](NC(=O)CC(C)(C)C)C(C)(C)C)C(=O)N[C@H]1CN(OCc2ccccc2)C1=O`: the values for the IC50 in assay [1], in assay [2] and in assay [3] were above 75 µM, above 300 µM and above 300 µM, respectively.
With `CC(NC(=O)[C@H](CC(=O)N(C)C)NC(=O)[C@@H](NC(=O)CC(C)(C)C)C(C)(C)C)C(=O)c1nc2ccccc2o1` (stereo partly specified), the figures for the 50% inhibitory concentration (IC50) in assay [1], in assay [2] and in assay [3] were above 300 µM, above 300 µM and 183 µM, respectively.
As for `CC(NC(=O)[C@H](CC(=O)N(C)C)NC(=O)[C@@H](NC(=O)CC(C)(C)C)C(C)(C)C)C(=O)c1nc2ncccc2o1` (stereo partly specified), the concentration for half-maximal inhibition (IC50) (usually the concentration that inhibits the measured activity by half) in assay [1] is above 300 µM; in assay [2], 59 µM; in assay [3] it was above 300 µM.
Consider `Cc1cccc2oc(C(=O)C(C)NC(=O)[C@H](CC(=O)N(C)C)NC(=O)[C@@H](NC(=O)CC(C)(C)C)C(C)(C)C)nc12` (stereo partly specified), for which the concentration for half-maximal inhibition (IC50) in assay [1], in assay [2] and in assay [3] was above 300 µM in each case.
On to `CC(NC(=O)[C@H](CC(=O)N(C)C)NC(=O)[C@@H](NC(=O)CC(C)(C)C)C(C)(C)C)C(=O)c1nc2ccccc2s1` (stereo partly specified), for which the concentration for half-maximal inhibition (IC50) was above 300 µM in assay [1], 19 µM in assay [2] and above 300 µM in assay [3].
Turning to `Cc1ccc2oc(C(=O)C(C)NC(=O)[C@H](CC(=O)N(C)C)NC(=O)[C@@H](NC(=O)CC(C)(C)C)C(C)(C)C)nc2c1` (stereo partly specified), the 50% inhibitory concentration (IC50) in assay [1], in assay [2] and in assay [3] was above 300 µM each time.
Regarding `Cc1cccc2nc(C(=O)C(C)NC(=O)[C@H](CC(=O)N(C)C)NC(=O)[C@@H](NC(=O)CC(C)(C)C)C(C)(C)C)oc12` (stereo partly specified), the concentration for half-maximal inhibition (IC50) in assay [1], in assay [2] and in assay [3] was above 300 µM each time.
Consider `CC(NC(=O)[C@H](CC(=O)N(C)C)NC(=O)[C@@H](NC(=O)CC(C)(C)C)C(C)(C)C)C(=O)C(F)(F)C(F)(F)F` (stereo partly specified), for which the 50% inhibitory concentration (IC50) in assay [1] is 14 µM; in assay [2], above 300 µM; in assay [3] it was above 300 µM.
Turning to `C[C@H](NC(=O)[C@H](CC(=O)N(C)C)NC(=O)[C@@H](NC(=O)CC(C)(C)C)C(C)(C)C)C(=O)C(F)(F)F`, the IC50 in assay [1], in assay [2] and in assay [3] was above 300 µM each time.
For the compound `C[C@H](NC(=O)[C@H](CC(=O)N(C)C)NC(=O)[C@@H](NC(=O)CC(C)(C)C)C(C)(C)C)C(=O)C(F)(F)C(=O)NCc1ccccc1`, the concentration for half-maximal inhibition (IC50) in assay [1], in assay [2] and in assay [3] was above 300 µM in each case.
Turning to `CC(NC(=O)[C@H](CC(=O)N(C)C)NC(=O)[C@@H](NC(=O)CC(C)(C)C)C(C)(C)C)C(=O)C(=O)NCc1ccccc1` (stereo partly specified), the IC50 in assay [1], in assay [2] and in assay [3] was above 300 µM throughout.
Consider `Cc1ccc2nc(C(=O)C(C)NC(=O)[C@H](CC(=O)N(C)C)NC(=O)[C@@H](NC(=O)CC(C)(C)C)C(C)(C)C)oc2c1` (stereo partly specified), for which the results for the IC50 in assay [1], in assay [2] and in assay [3] were above 300 µM, 225 µM and above 300 µM, respectively.
